According to ChEMBL document CHEMBL1133253, “Improved antibacterial activities of coumarin antibiotics bearing 5',5'-dialkylnoviose: biological activity of RU79115” (Bioorg Med Chem Lett, 2000):
Values after ≈ are worked out from the molar mass of the structure shown.

Columns and labels:
Enterococcus [1] = test: Minimum inhibitory concentration evaluated against enterococci species resistant to vancomycin [65]*; type: functional
Enterococcus [2] = test: Minimum inhibitory concentration evaluated against enterococci species resistant to vancomycin and teicoplanin [17]*; type: functional
Enterococcus [3] = test: Minimum inhibitory concentration evaluated against enterococci species susceptible to vancomycin [26]*; type: functional
Enterococcus [4] = test: In vitro anti-enterococcal activity against enterococci species resistant to vancomycin [65]* expressed as geometric mean; type: functional
Enterococcus [5] = test: In vitro anti-enterococcal activity against enterococci species resistant to vancomycin and teicoplanin [17]* expressed as geometric mean; type: functional
Enterococcus [6] = test: In vitro anti-enterococcal activity against enterococci species susceptible to vancomycin [26]* expressed as geometric mean; type: functional
Mus musculus [7] = test: Minimum inhibitory concentration of the subcutaneously administered compound evaluated against Staphylococcus aureus HT-18 strain in mice (SC); type: functional
Mus musculus [8] = test: Minimum inhibitory concentration of the subcutaneously administered compound evaluated against Enterococci faecalis D2HT6 strain in mice; type: functional
Mus musculus [9] = test: Minimum inhibitory concentration of the subcutaneously administered compound evaluated against Enterococci faecium D3HT7 strain in mice (po); type: functional
Mus musculus [10] = test: Minimum inhibitory concentration of the subcutaneously administered compound evaluated against Streptococcus pyogenes A1UC1 strain in mice (po); type: functional
Mus musculus [11] = test: Minimum inhibitory concentration of the subcutaneously administered compound evaluated against […] B1HT3 strain in mice (po); type: functional
Mus musculus [12] = test: Minimum inhibitory concentration of the subcutaneously administered compound evaluated against vancomycin resistant Enterococci faecium D3HM4 strain in mice (po); type: functional
Mus musculus [13] = test: Minimum inhibitory concentration of the subcutaneously administered compound evaluated against vancomycin resistant Enterococci faecium D3HT12 strain in mice (po); type: functional
Mus musculus [14] = test: Protective dose of subcutaneously administered compound against intraperitoneally-induced septicaemia model (Streptococcus pyogenes A1UC1 strain) in murine; type: functional; conditions: sc, read-out: PD50
Summary of the method: (§1)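 Murine septicaemia was induced by intraperitoneal infection, and the compound was given subcutaneously. PD50 was derived by probit analysis.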

Mus musculus [15] = test: Protective dose of subcutaneously administered compound against intraperitoneally-induced septicaemia model ([…] B1HT3 strain) in murine; type: functional; conditions: sc, read-out: PD50; summary of the method: as §1
Mus musculus [16] = test: Protective dose of subcutaneously administered compound against intraperitoneally-induced septicaemia model (Staphylococcus aureus GR56 strain resistant to oxacillin) in murine; type: functional; conditions: sc, read-out: PD50; summary of the method: as §1
Mus musculus [17] = test: Protective dose of subcutaneously administered compound against intraperitoneally-induced septicaemia model (Staphylococcus aureus HT18) in murine; type: functional; conditions: sc, read-out: PD50; summary of the method: as §1
pneumococci = test: In vitro anti-streptococcal activity against pneumococci resistant to penicillin [29]* expressed as geometric mean; type: functional
[18] = Minimum inhibitory concentration evaluated against pneumococci resistant to penicillin [29]*; type: functional
Staphylococcus sp. [19] = test: Minimum inhibitory concentration evaluated against Staphylococcus species [91]*; type: functional
Summary of the method: (§2)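 Two-fold agar dilution MIC, in µg/mL, against Staphylococcus panels grouped by resistance phenotype (oxacillin and/or ofloxacin resistant). Per-panel values are reported as the geometric mean and MIC90 across strains; the strain count per panel is given in brackets.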

Staphylococcus sp. [20] = test: Minimum inhibitory concentration evaluated against Staphylococcus species resistant to ofloxacin [59]*; type: functional; summary of the method: as §2
Staphylococcus sp. [21] = test: Minimum inhibitory concentration evaluated against Staphylococcus species resistant to oxacillin [66]*; type: functional; summary of the method: as §2
Staphylococcus sp. [22] = test: Minimum inhibitory concentration evaluated against Staphylococcus species resistant to oxacillin and ofloxacin [47]*; type: functional; summary of the method: as §2
Streptococcus sp. [23] = test: In vitro anti-streptococcal activity against Streptococci species (viridans) [25]* expressed as geometric mean; type: functional
Streptococcus sp. [24] = test: In vitro anti-streptococcal activity against Streptococci species [38]* expressed as geometric mean; type: functional
Streptococcus sp. [25] = test: Minimum inhibitory concentration evaluated against Streptococci species (viridans) [25]*; type: functional
Streptococcus sp. [26] = test: Minimum inhibitory concentration evaluated against Streptococci species [38]*; type: functional
Mus musculus [27] = test: Protective dose of subcutaneously administered compound against intraperitoneally-induced septicaemia model (vancomycin resistant Enterococci faecium D3HT12 strain ) in murine; type: functional; conditions: sc, read-out: PD50; summary of the method: as §1
Mus musculus [28] = test: Protective dose of subcutaneously administered compound against intraperitoneally-induced septicaemia model (Enterococci faecalis D2HT6 strain) in murine; type: functional; conditions: sc, read-out: PD50; summary of the method: as §1
Mus musculus [29] = test: Protective dose of subcutaneously administered compound against intraperitoneally-induced septicaemia model (Enterococci faecium D3HT7 strain ) in murine; type: functional; conditions: sc, read-out: PD50; summary of the method: as §1
Mus musculus [30] = test: Protective dose of subcutaneously administered compound against intraperitoneally-induced septicaemia model (vancomycin resistant Enterococci faecium D3AP9 strain ) in murine; type: functional; conditions: sc, read-out: PD50; summary of the method: as §1
Mus musculus [31] = test: Protective dose of subcutaneously administered compound against intraperitoneally-induced septicaemia model (vancomycin resistant Enterococci faecium D3HM3 strain ) in murine; type: functional; conditions: sc, read-out: PD50; summary of the method: as §1
Mus musculus [32] = test: Protective dose of subcutaneously administered compound against intraperitoneally-induced septicaemia model (vancomycin resistant Enterococci faecium D3HM4 strain ) in murine; type: functional; conditions: sc, read-out: PD50; summary of the method: as §1
Mus musculus [33] = test: Minimum inhibitory concentration of the subcutaneously administered compound evaluated against vancomycin resistant Enterococci faecium D3AP9 strain in mice (po); type: functional
Mus musculus [34] = test: Minimum inhibitory concentration of the subcutaneously administered compound evaluated against vancomycin resistant Enterococci faecium D3HM3 strain in mice (po); type: functional
Mus musculus [35] = test: Minimum inhibitory concentration of the subcutaneously administered compound evaluated against Staphylococcus aureus GR56 strain resistant to oxacillin in mice (sc)
Mus musculus [36] = test: Minimum inhibitory concentration of the subcutaneously administered compound evaluated against Staphylococcus aureus HT-18 strain in mice; type: functional
Mus musculus [37] = test: Minimum inhibitory concentration of the subcutaneously administered compound evaluated against […] A1UC1 strain in mice; type: functional
Mus musculus [38] = test: Minimum inhibitory concentration of the subcutaneously administered compound evaluated against vancomycin resistant Enterococci faecium D3AP9 strain in mice; type: functional
Mus musculus [39] = test: Minimum inhibitory concentration of the subcutaneously administered compound evaluated against Enterococci faecium D3HT7 strain in mice; type: functional
Mus musculus [40] = test: Minimum inhibitory concentration of the subcutaneously administered compound evaluated against […] B1HT3 strain in mice; type: functional
Mus musculus [41] = test: Minimum inhibitory concentration of the subcutaneously administered compound evaluated against Staphylococcus aureus GR56 strain resistant to oxacillin in mice; type: functional
Mus musculus [42] = test: Minimum inhibitory concentration of the subcutaneously administered compound evaluated against vancomycin resistant Enterococci faecium D3HM4 strain in mice; type: functional
Mus musculus [43] = test: Minimum inhibitory concentration of the subcutaneously administered compound evaluated against vancomycin resistant Enterococci faecium D3HT12 strain in mice; type: functional
Staphylococcus sp. [44] = test: In vitro anti-staphylococcal activity against Staphylococcus species resistant to ofloxacin [59]* expressed as geometric mean; type: functional; summary of the method: as §2
Staphylococcus sp. [45] = test: In vitro anti-staphylococcal activity against Staphylococcus species resistant to oxacillin [66]* expressed as geometric mean; type: functional; summary of the method: as §2
Staphylococcus sp. [46] = test: In vitro anti-staphylococcal activity against Staphylococcus species resistant to oxacillin and ofloxacin[47]* expressed as geometric mean; type: functional; summary of the method: as §2
Mus musculus [47] = test: Protective dose of subcutaneously administered compound against intraperitoneally-induced septicaemia model ([…] A1UC1 strain) in murine; type: functional; conditions: sc, read-out: PD50; summary of the method: as §1
Staphylococcus sp. [48] = test: In vitro anti-staphylococcal activity against Staphylococcus species [91]* expressed as geometric mean; type: functional
Summary of the method: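 Two-fold agar-dilution MICs (µg/mL) were run on a panel of staphylococcal isolates and summarised as the geometric mean across strains.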

SMILES | MIC90 (Enterococcus [1]) | MIC90 (Enterococcus [2]) | MIC90 (Enterococcus [3]) | GM (Enterococcus [4]) | GM (Enterococcus [5]) | GM (Enterococcus [6]) | MIC (Mus musculus [8]) | ED50 (Mus musculus [15]) | ED50 (Mus musculus [16]) | ED50 (Mus musculus [17]) | GM (pneumococci) | MIC90 [18] | MIC90 (Staphylococcus sp. [19]) | MIC90 (Staphylococcus sp. [20]) | MIC90 (Staphylococcus sp. [21]) | MIC90 (Staphylococcus sp. [22]) | GM (Streptococcus sp. [23]) | GM (Streptococcus sp. [24]) | MIC90 (Streptococcus sp. [25]) | MIC90 (Streptococcus sp. [26]) | also measured
CN[C@H](CC(C)C)C(=O)N[C@H]1C(=O)N[C@@H](CC(N)=O)C(=O)N[C@H]2C(=O)N[C@H]3C(=O)N[C@H](C(=O)N[C@H](C(=O)O)c4cc(O)cc(O)c4-c4cc3ccc4O)[C@H](O)c3ccc(c(Cl)c3)Oc3cc2cc(c3O[C@@H]2O[C@H](CO)[C@@H](O)[C@H](O)[C@H]2O[C@H]2C[C@](C)(N)[C@H](O)[C@H](C)O2)Oc2ccc(cc2Cl)[C@H]1O [VANCOMYCIN] | > 20 µg/mL | > 20 µg/mL | 0.6 µg/mL (≈ 0.414 µM) | 23.7 | 36.9 | 0.75 | 2.5 µg/mL (≈ 1.73 µM) | 17.2 mg/kg | 4 mg/kg | 7.8 mg/kg | 0.24 | 0.3 µg/mL (≈ 0.207 µM) | 2.5 µg/mL (≈ 1.73 µM) | 2.5 µg/mL (≈ 1.73 µM) | 2.5 µg/mL (≈ 1.73 µM) | 2.5 µg/mL (≈ 1.73 µM) | 0.4 | 0.35 | 0.6 µg/mL (≈ 0.414 µM) | 0.6 µg/mL (≈ 0.414 µM) | MIC (Mus musculus [7]): 1.2 µg/mL (≈ 0.828 µM); MIC (Mus musculus [9]): 2.5 µg/mL (≈ 1.73 µM); MIC (Mus musculus [10]): 0.6 µg/mL (≈ 0.414 µM); MIC (Mus musculus [11]): 0.3 µg/mL (≈ 0.207 µM); MIC (Mus musculus [12]): > 40 µg/mL; MIC (Mus musculus [13]): > 40 µg/mL; ED50 (Mus musculus [14]): < 1.5 mg/kg; ED50 (Mus musculus [27]): > 50 mg/kg; ED50 (Mus musculus [28]): 16.7 mg/kg; ED50 (Mus musculus [29]): 8.7 mg/kg; ED50 (Mus musculus [30]): > 50 mg/kg; ED50 (Mus musculus [31]): > 50 mg/kg; ED50 (Mus musculus [32]): > 50 mg/kg; MIC (Mus musculus [33]): > 40 µg/mL; MIC (Mus musculus [34]): > 40 µg/mL; MIC (Mus musculus [35]): 1.2 µg/mL (≈ 0.828 µM)
CC(=O)NC[C@H]1CN(c2ccc(N3CCN(C(=O)CO)CC3)c(F)c2)C(=O)O1 [EPEREZOLID] | 1.2 µg/mL (≈ 3.04 µM) | 1.2 µg/mL (≈ 3.04 µM) | 0.6 µg/mL (≈ 1.52 µM) | 0.72 | 0.43 | 0.51 | 0.6 µg/mL (≈ 1.52 µM) | > 50 mg/kg | 5 mg/kg | 20 mg/kg | 0.25 | 0.3 µg/mL (≈ 0.761 µM) | 1.2 µg/mL (≈ 3.04 µM) | 1.2 µg/mL (≈ 3.04 µM) | 1.2 µg/mL (≈ 3.04 µM) | 1.2 µg/mL (≈ 3.04 µM) | 0.39 | 0.52 | 1.2 µg/mL (≈ 3.04 µM) | 0.6 µg/mL (≈ 1.52 µM) | MIC (Mus musculus [36]): 0.6 µg/mL (≈ 1.52 µM); MIC (Mus musculus [37]): < 0.15 µg/mL; MIC (Mus musculus [38]): 1.2 µg/mL (≈ 3.04 µM); MIC (Mus musculus [39]): 0.6 µg/mL (≈ 1.52 µM); MIC (Mus musculus [40]): 0.6 µg/mL (≈ 1.52 µM); MIC (Mus musculus [41]): 1.2 µg/mL (≈ 3.04 µM); MIC (Mus musculus [42]): 0.3 µg/mL (≈ 0.761 µM); MIC (Mus musculus [43]): 0.3 µg/mL (≈ 0.761 µM); GM (Staphylococcus sp. [44]): 0.71; GM (Staphylococcus sp. [45]): 0.73; GM (Staphylococcus sp. [46]): 0.72; ED50 (Mus musculus [27]): 1.5 mg/kg; ED50 (Mus musculus [28]): 6.4 mg/kg; ED50 (Mus musculus [29]): 3 mg/kg; ED50 (Mus musculus [47]): 22.8 mg/kg; ED50 (Mus musculus [30]): 8.7 mg/kg; ED50 (Mus musculus [31]): 2.8 mg/kg; ED50 (Mus musculus [32]): 27.2 mg/kg; GM (Staphylococcus sp. [48]): 0.74
